From ChEMBL document CHEMBL1130749, “Inhibitors of the chymotrypsin-like activity of proteasome based on di- and tri-peptidyl alpha-keto aldehydes (glyoxals)” (Bioorg Med Chem Lett, 1998)
Peptide text beside a SMILES is read from it. * marks the point of attachment. Cbz = O=C(OCc1ccccc1)*

system: Proteasome; experiment: Inhibitory constant for the inactivation of the chymotrypsin like activity of proteasome from human red blood corpuscles was determined; NI means no inhibition; assay type: subcellular
Method in brief: (§1)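 Proteasome isolated from human erythrocytes by a previously described procedure. Its chymotrypsin-like activity was followed by hydrolysis of the fluorogenic substrate Suc-Leu-Leu-Val-Tyr-NHMec. Inhibition was treated as slow-binding, with a fast EI complex forming first and then isomerising to a tight EI*. Ki* was obtained from the final steady-state rates using a rearranged competitive-inhibition equation.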

Row | Ki | Structure (SMILES)
1 | Not Active | CC(=O)N[C@@H](C(=O)N[C@@H](CC(C)C)C(=O)N[C@@H](CCCCN)C(=O)C=O)C(C)C
2 | Not Active | O=CC(=O)[C@H](Cc1ccccc1)NC(=O)[C@@H]1CCCN1C(=O)OCc1ccccc1
3 | Not Active | CC(=O)N[C@@H](CCCN=C(N)N)C(=O)N[C@@H](CCCN=C(N)N)C(=O)C=O

target: Proteasome; experiment: Inhibitory constant for the inactivation of the chymotrypsin like activity of proteasome from human red blood corpuscles was determined; assay type: subcellular; method in brief: as §1

Row | Structure (SMILES) | Ki
4 | CC(C)C[C@H](NC(=O)[C@H](C)NC(=O)OCc1ccccc1)C(=O)C=O | 3860 nM
5 | C[C@H](NC(=O)OCc1ccccc1)C(=O)N[C@@H](Cc1ccccc1)C(=O)C=O | 9200 nM

The remaining lines, values ahead:

Row | Ki | Structure (SMILES)
6 | 2050 nM | CC(C)[C@H](NC(=O)OCc1ccccc1)C(=O)N[C@@H](Cc1ccccc1)C(=O)C=O
7 | 3.7 nM | CC(C)C[C@H](NC(=O)[C@H](CC(C)C)NC(=O)[C@@H](CC(C)C)NC(=O)c1ccccc1)C(=O)C=O
8 | 1400 nM | CC(C)C[C@H](NC(=O)OCc1ccccc1)C(=O)N[C@@H](Cc1ccccc1)C(=O)C=O
9 | 3.1 nM | CC(C)C[C@H](NC(=O)[C@@H](CC(C)C)NC(=O)OCc1ccccc1)C(=O)N[C@@H](Cc1ccc(O)cc1)C(=O)C=O
10 | 4 nM | CC(C)C[C@@H](C=O)NC(=O)[C@H](CC(C)C)NC(=O)[C@H](CC(C)C)NC(=O)OCc1ccccc1 [MG-132] (Cbz-Leu-Leu-Leu-aldehyde)
